Laboratory results taken from ChEMBL document CHEMBL2440012, “Design, synthesis and anticonvulsant properties of new N-Mannich bases derived from 3-phenylpyrrolidine-2,5-diones” (Bioorg Med Chem, 2013).
Active and inactive are the calls of the source. The rule behind the calls is not given here.

Columns and labels:
Mus musculus [1] = experiment: Neurotoxicity in albino CF1 mouse assessed as minimum motor impairment at 300 mg/kg, ip measured after 4 hrs by rotorod test; assay type: toxicity, organism-based; parameters: dose 300 mg/kg, route intraperitoneal; conditions: in vivo
Procedure, shortened: (§1)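 Male CF-1 mice given ip suspension in 0.5% methylcellulose/water at 30, 100 and 300 mg/kg; MES, scPTZ (pentylenetetrazole 85 mg/kg sc, CD97 dose for clonic seizures ≥5 s) and rotarod (inability to hold balance 1 min in each of three trials) assessed at 0.5 and 4 h; value is minimum dose active in half or more animals.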

Mus musculus [2] = experiment: Neurotoxicity in albino CF1 mouse assessed as minimum motor impairment at 300 mg/kg, ip measured after 0.5 hr by rotorod test; assay type: toxicity, organism-based; parameters: dose 300 mg/kg, route intraperitoneal; conditions: in vivo; procedure, shortened: as §1
Mus musculus [3] = experiment: Anticonvulsant activity in albino CF1 mouse assessed as protection against subcutaneous pentylenetetrazole-induced convulsion at 300 mg/kg, ip measured after 4 hrs; assay type: functional, organism-based; parameters: dose 300 mg/kg; procedure, shortened: as §1
Mus musculus [4] = experiment: Anticonvulsant activity in albino CF1 mouse assessed as protection against subcutaneous pentylenetetrazole-induced convulsion at 300 mg/kg, ip measured after 0.5 hrs; assay type: functional, organism-based; parameters: dose 300 mg/kg; procedure, shortened: as §1
Mus musculus [5] = experiment: Anticonvulsant activity in ip dosed albino CF1 mouse assessed as protection against maximal electroshock-induced seizures in half or more animals measured after 4 hrs; assay type: functional; conditions: read-out: MED; procedure, shortened: as §1
Mus musculus [6] = experiment: Anticonvulsant activity in albino CF1 mouse assessed as protection against maximal electroshock-induced seizures at 300 mg/kg, ip measured after 0.5 hr; assay type: functional, organism-based; parameters: dose 300 mg/kg; procedure, shortened: as §1
Mus musculus [7] = experiment: Anticonvulsant activity in ip dosed albino CF1 mouse assessed as protection against maximal electroshock-induced seizures in half or more animals measured after 0.5 hr; assay type: functional; conditions: read-out: MED; procedure, shortened: as §1
Mus musculus [8] = experiment: Neurotoxicity in ip dosed albino CF1 mouse assessed as minimum motor impairment in half or more animals measured after 4 hrs by rotorod test; assay type: toxicity, organism-based; conditions: in vivo; procedure, shortened: as §1
Mus musculus [9] = experiment: Neurotoxicity in ip dosed albino CF1 mouse assessed as minimum motor impairment in half or more animals measured after 0.5 hrs by rotorod test; assay type: toxicity, organism-based; conditions: in vivo; procedure, shortened: as §1
Mus musculus [10] = experiment: Anticonvulsant activity in albino CF1 mouse assessed as protection against maximal electroshock-induced seizures at 300 mg/kg, ip measured after 4 hrs; assay type: functional, organism-based; parameters: dose 300 mg/kg; procedure, shortened: as §1
Rattus norvegicus [11] = experiment: Anticonvulsant activity in albino Sprague-Dawley rat assessed as protection against maximal electroshock-induced seizures at 30 mg/kg, po measured after 4 hrs; assay type: functional
Procedure, shortened: (§2)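 Male Sprague-Dawley rats, four per group, dosed p.o. at 30 mg/kg in 0.5% methylcellulose/water suspension; MES test at 0.25, 0.5, 1, 2 and 4 h, motor impairment examined in parallel; number of rats out of four protected.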

Rattus norvegicus [12] = experiment: Anticonvulsant activity in albino Sprague-Dawley rat assessed as protection against maximal electroshock-induced seizures at 30 mg/kg, po measured after 2 hrs; assay type: functional; procedure, shortened: as §2
Rattus norvegicus [13] = experiment: Anticonvulsant activity in albino Sprague-Dawley rat assessed as protection against maximal electroshock-induced seizures at 30 mg/kg, po measured after 1 hr; assay type: functional; procedure, shortened: as §2
Rattus norvegicus [14] = experiment: Anticonvulsant activity in albino Sprague-Dawley rat assessed as protection against maximal electroshock-induced seizures at 30 mg/kg, po measured after 0.5 hr; assay type: functional; procedure, shortened: as §2
Rattus norvegicus [15] = experiment: Anticonvulsant activity in albino Sprague-Dawley rat assessed as protection against maximal electroshock-induced seizures at 30 mg/kg, po measured after 0.25 hr; assay type: functional; procedure, shortened: as §2

Structure (SMILES) | Activity (Mus musculus [1]) | Activity (Mus musculus [2]) | Activity (Mus musculus [3]) | Activity (Mus musculus [4]) | minimal effective dose (Mus musculus [5]) | Activity (Mus musculus [6]) | minimal effective dose (Mus musculus [7]) | MED (Mus musculus [8]) | MED (Mus musculus [9]) | Activity (Mus musculus [10]) | Activity (Rattus norvegicus [11]) | Activity (Rattus norvegicus [12]) | Activity (Rattus norvegicus [13]) | Activity (Rattus norvegicus [14]) | Activity (Rattus norvegicus [15])
O=C1CC(c2ccccc2Cl)C(=O)N1CN1CCN(c2cccc(C(F)(F)F)c2)CC1 (racemic) | Non-toxic | Non-toxic | inactive | inactive | 100 mg/kg | inactive |  |  |  |  |  |  |  |  | 
O=C1CC(c2ccc(Cl)cc2)C(=O)N1CN1CCN(C2CCCCC2)CC1 (racemic) | Non-toxic | Non-toxic | inactive | inactive | 100 mg/kg | inactive |  |  |  |  |  |  |  |  | 
O=C1CC(c2ccc(Cl)cc2)C(=O)N1CN1CCOCC1 (racemic) | Non-toxic | Non-toxic | inactive | inactive | 300 mg/kg |  | 100 mg/kg |  |  |  |  |  |  |  | 
O=C1CC(c2ccccc2Cl)C(=O)N1CN1CCN(C2CCCCC2)CC1 (racemic) | Non-toxic | Non-toxic | inactive | inactive | 100 mg/kg | inactive |  |  |  |  |  |  |  |  | 
O=C1CC(c2cccc(Cl)c2)C(=O)N1CN1CCN(C2CCCCC2)CC1 (racemic) | Non-toxic | Non-toxic | inactive | inactive | 300 mg/kg |  | 300 mg/kg |  |  |  |  |  |  |  | 
O=C1CC(c2ccc(Cl)cc2)C(=O)N1CN1CCN(c2cccc(Cl)c2)CC1 (racemic) |  |  | inactive | inactive | 100 mg/kg | inactive |  | 300 mg/kg | 300 mg/kg |  |  |  |  |  | 
O=C1CC(c2ccccc2)C(=O)N1CN1CCN(C2CCCCC2)CC1 (racemic) | Non-toxic | Non-toxic | inactive | inactive |  | inactive |  |  |  | inactive |  |  |  |  | 
O=C1CC(c2cccc(Cl)c2)C(=O)N1CN1CCC(Cc2ccccc2)CC1 (racemic) | Non-toxic | Non-toxic | inactive | inactive | 100 mg/kg |  | 300 mg/kg |  |  |  | inactive | 50% | 25% | inactive | 50%
O=C1CC(c2ccc(Cl)cc2)C(=O)N1CN1CCN(c2ccc(Cl)cc2)CC1 (racemic) | Non-toxic | Non-toxic | inactive | inactive |  | inactive |  |  |  | inactive |  |  |  |  | 
O=C1CC(c2cccc(Cl)c2)C(=O)N1CN1CCN(c2cccc(Cl)c2)CC1 (racemic) | Non-toxic | Non-toxic | inactive | inactive |  | inactive |  |  |  | inactive |  |  |  |  | 
O=C1CC(c2cccc(Cl)c2)C(=O)N1CN1CCN(c2ccccc2Cl)CC1 (racemic) | Non-toxic | Non-toxic | inactive | inactive |  | inactive |  |  |  | inactive |  |  |  |  | 
O=C1CC(c2ccccc2Cl)C(=O)N1CN1CCN(c2cccc(Cl)c2)CC1 (racemic) |  |  | inactive | inactive | 100 mg/kg | inactive |  | 300 mg/kg | 100 mg/kg |  |  |  |  |  | 
O=C1CC(c2ccccc2Cl)C(=O)N1CN1CCN(c2ccccc2Cl)CC1 (racemic) | Non-toxic | Non-toxic | inactive | inactive |  | inactive |  |  |  | inactive |  |  |  |  | 
Cc1cccc(N2CCN(CN3C(=O)CC(c4cccc(Cl)c4)C3=O)CC2)c1 (racemic) | Non-toxic |  | inactive | inactive | 30 mg/kg | inactive |  |  | 100 mg/kg |  |  |  |  |  | 
O=C1CC(c2cccc(Cl)c2)C(=O)N1CN1CCN(c2ncccn2)CC1 (racemic) | Non-toxic | Non-toxic | inactive | inactive | 100 mg/kg | inactive |  |  |  |  | inactive | inactive | inactive | inactive | inactive
O=C1CC(c2ccc(Cl)cc2)C(=O)N1CN1CCN(c2cccc(C(F)(F)F)c2)CC1 (racemic) | Non-toxic |  | inactive | inactive | 100 mg/kg | inactive |  |  | 300 mg/kg |  |  |  |  |  | 
O=C1CC(c2ccc(Cl)cc2)C(=O)N1CN1CCN(c2ncccn2)CC1 (racemic) | Non-toxic |  | inactive | inactive |  | inactive |  |  | 300 mg/kg | inactive |  |  |  |  | 
O=C1CC(c2cccc(Cl)c2)C(=O)N1CN1CCOCC1 (racemic) | Non-toxic |  | inactive | inactive | 100 mg/kg |  | 100 mg/kg |  | 300 mg/kg |  | 50% | 50% | 50% | 50% | inactive
O=C1CC(c2cccc(Cl)c2)C(=O)N1CN1CCN(c2ccc(Cl)cc2)CC1 (racemic) | Non-toxic | Non-toxic | inactive | inactive | 100 mg/kg |  | 300 mg/kg |  |  |  |  |  |  |  | 
O=C1CC(c2ccccc2Cl)C(=O)N1CN1CCN(c2ccc(Cl)cc2)CC1 (racemic) | Non-toxic | Non-toxic | inactive | inactive | 300 mg/kg | inactive |  |  |  |  |  |  |  |  | 
O=C1CC(c2cccc(Cl)c2)C(=O)N1CN1CCN(c2ccccc2F)CC1 (racemic) | Non-toxic |  | inactive | inactive | 100 mg/kg | inactive |  |  | 300 mg/kg |  |  |  |  |  | 
